Laboratory results from ChEMBL document CHEMBL3098025, “Optimization of potency and pharmacokinetics of tricyclic indole derived inhibitors of HCV NS5B polymerase. Identification of ester prodrugs with improved oral pharmacokinetics” (Bioorg Med Chem, 2014).
pEC50, pIC50: −log10 of the molar value.

Legend:
Rattus norvegicus [1] = assay: Prodrug conversion in Sprague-Dawley rat assessed as AUC (0 to 24 hrs) of 6-((3-Amino-6-fluoro-1H-indazol-5-yl)methyl)-4-fluoro-8-(2-oxo-1,2-dihydropyridin-3-yl)-6H-furo[2,3-e]indole-7-carboxylic acid level at 10 mg/kg, po; type: ADME, organism-based; parameters: time < 24 hr, dose 10 mg/kg, route oral; conditions: in vivo
Method in brief: (§1)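 Dimethylaminoethyl ester prodrugs were dosed orally to rats at 10 mg/kg in 0.4% methylcellulose.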

Hepatitis C virus = assay: Antiviral activity against HCV1b assessed as inhibition of viral replication; type: functional, organism-based, Hepacivirus hominis; conditions: genotype 1b
Method in brief: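 In the cell-based HCV replicon assay, viral RNA levels were measured. EC50 is the concentration giving a 50% reduction in replicon RNA.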

Cynomolgus monkey [2] = assay: Prodrug conversion in cynomolgus monkey assessed as AUC (0 to 24 hrs) of 6-((3-Amino-6-fluoro-1H-indazol-5-yl)methyl)-4-fluoro-8-(2-oxo-1,2-dihydropyridin-3-yl)-6H-furo[2,3-e]indole-7-carboxylic acid level at 3 mg/kg, po; type: ADME, organism-based, Macaca fascicularis; parameters: time < 24 hr, dose 3 mg/kg, route oral; conditions: in vivo
[3] = AUC (0 to 6 hrs) in Sprague-Dawley rat at 10 mg/kg, po; type: ADME, organism-based; parameters: time < 6 hr, dose 10 mg/kg, route oral; conditions: plasma
Method in brief: (§2)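 Sprague Dawley rats received esters orally at 10 mg/kg in 0.4% methylcellulose, given as trifluoroacetate salts. Plasma levels of both the intact ester prodrug and the acid metabolite were measured. AUC was integrated over 0–6 h after dosing.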

[4] = Inhibition of HCV1b NS5B polymerase; parameters: species or system Hepatitis C virus subtype 1b
Rattus norvegicus [5] = assay: Prodrug conversion in Sprague-Dawley rat assessed as AUC (0 to 6 hrs) of parent compound level at 10 mg/kg, po; type: ADME, organism-based; parameters: time < 6 hr, dose 10 mg/kg, route oral; conditions: in vivo; method in brief: as §2
Rattus norvegicus [6] = assay: Prodrug conversion in Sprague-Dawley rat assessed as AUC (0 to 6 hrs) of 6-((6-Chloro-1H-benzo[d]imidazol-5-yl)methyl)-4-fluoro-8-(2-oxo-1,2-dihydropyridin-3-yl)-6H-furo[2,3-e]indole-7-carboxylic acid level at 10 mg/kg, po; type: ADME, organism-based; parameters: time < 6 hr, dose 10 mg/kg, route oral; conditions: in vivo; method in brief: as §2
Rattus norvegicus [7] = assay: Prodrug conversion in Sprague-Dawley rat assessed as AUC (0 to 24 hrs) of 4-Fluoro-6-((6-fluoro-1H-indazol-5-yl)methyl)-8-(2-oxo-1,2-dihydropyridin-3-yl)-6H-furo[2,3-e]indole-7-carboxylic acid level at 10 mg/kg, po; type: ADME, organism-based; parameters: time < 24 hr, dose 10 mg/kg, route oral; conditions: in vivo; method in brief: as §1
Cynomolgus monkey [8] = assay: Prodrug conversion in cynomolgus monkey assessed as AUC (0 to 24 hrs) of 4-Fluoro-6-((6-fluoro-1H-indazol-5-yl)methyl)-8-(2-oxo-1,2-dihydropyridin-3-yl)-6H-furo[2,3-e]indole-7-carboxylic acid level at 3 mg/kg, po; type: ADME, organism-based, Macaca fascicularis; parameters: time < 24 hr, dose 3 mg/kg, route oral; conditions: in vivo
Liver microsome [9] = assay: Metabolic stability in human liver microsomes assessed as glutathione adduct formation; type: ADME
Liver microsome [10] = assay: Metabolic stability in human liver microsomes assessed as oxidation; type: ADME
Cynomolgus monkey [11] = assay: Prodrug conversion in cynomolgus monkey assessed as AUC (0 to 24 hrs) of 4-Fluoro-6-((6-fluoro-1H-benzo[d]imidazol-5-yl)methyl)-8-(2-oxo-1,2-dihydropyridin-3-yl)-6H-furo[2,3-e]indole-7-carboxylic acid level at 3 mg/kg, po; type: ADME, organism-based, Macaca fascicularis; parameters: time < 24 hr, dose 3 mg/kg, route oral; conditions: in vivo
Rattus norvegicus [12] = assay: Prodrug conversion in Sprague-Dawley rat assessed as AUC (0 to 24 hrs) of 4-Fluoro-6-((6-fluoro-1H-benzo[d]imidazol-5-yl)methyl)-8-(2-oxo-1,2-dihydropyridin-3-yl)-6H-furo[2,3-e]indole-7-carboxylic acid level at 10 mg/kg, po; type: ADME, organism-based; parameters: time < 24 hr, dose 10 mg/kg, route oral; conditions: in vivo; method in brief: as §1
Cynomolgus monkey [13] = assay: Prodrug conversion in cynomolgus monkey assessed as AUC (0 to 24 hrs) of 6-((6-Chloro-1H-benzo[d]imidazol-5-yl)methyl)-4-fluoro-8-(2-oxo-1,2-dihydropyridin-3-yl)-6H-furo[2,3-e]indole-7-carboxylic acid level at 3 mg/kg, po; type: ADME, organism-based, Macaca fascicularis; parameters: time < 24 hr, dose 3 mg/kg, route oral; conditions: in vivo
Rattus norvegicus [14] = assay: Prodrug conversion in Sprague-Dawley rat assessed as AUC (0 to 24 hrs) of 6-((6-Chloro-1H-benzo[d]imidazol-5-yl)methyl)-4-fluoro-8-(2-oxo-1,2-dihydropyridin-3-yl)-6H-furo[2,3-e]indole-7-carboxylic acid level at 10 mg/kg, po; type: ADME, organism-based; parameters: time < 24 hr, dose 10 mg/kg, route oral; conditions: in vivo; method in brief: as §1

SMILES	pEC50 (Hepatitis C virus)	AUC(0-t) at 6 h [3] [µM·h]	pIC50 [4]	AUC (Rattus norvegicus [6]) [µM·h]	other results
CN(C)CCOC(=O)c1c(-c2ccc[nH]c2=O)c2c3occc3c(F)cc2n1Cc1cc2c(N)n[nH]c2cc1F.O=C(O)C(F)(F)F	8.40	–	–	–	AUC (Rattus norvegicus [1]): 118 µM·h; AUC (Cynomolgus monkey [2]): 4.2 µM·h
O=C(O)c1c(-c2ccc[nH]c2=O)c2c3occc3c(F)cc2n1Cc1ccc2nc[nH]c2c1	7.52	9.3	8.30	–	–
O=C([O-])c1c(-c2ccc[nH]c2=O)c2c3occc3c(F)cc2n1Cc1cc2[nH]cnc2cc1Cl.[Na+]	–	–	–	2.1	–
Nc1n[nH]c2cc(F)c(Cn3c(C(=O)O)c(-c4ccc[nH]c4=O)c4c5occc5c(F)cc43)cc12	8.52	2.1	8.40	–	–
O=C(O)c1c(-c2ccc[nH]c2=O)c2c3occc3c(F)cc2n1Cc1cc2[nH]cnc2cc1F	8.15	7.7	8.52	–	–
O=C(O)c1c(-c2ccc[nH]c2=O)c2c3occc3c(F)cc2n1Cc1cc(F)ccc1F	–	–	8.70	–	Stability (Liver microsome [9]): Stable; EC90 (Hepatitis C virus): 90 nM; Stability (Liver microsome [10]): Stable
CC(OC(=O)c1c(-c2ccc[nH]c2=O)c2c3occc3c(F)cc2n1Cc1cc2[nH]cnc2cc1Cl)c1ccccc1 (stereo not given)	–	–	–	0.2	AUC (Rattus norvegicus [5]): 0.3 µM·h
O=C(O)c1c(-c2ccc[nH]c2=O)c2c3occc3c(F)cc2n1Cc1cc2cn[nH]c2cc1Cl	8.30	5.1	8.52	–	–
O=C(O)c1c(-c2ccc[nH]c2=O)c2c3occc3c(F)cc2n1Cc1cc2[nH]cnc2cc1Cl	8.10	1.2	8.22	–	–

The next lines start with results.

pEC50 (Hepatitis C virus)	AUC(0-t) at 6 h [3] [µM·h]	pIC50 [4]	AUC (Rattus norvegicus [6]) [µM·h]	SMILES	other results
–	–	–	32.6	CC(CN(C)C)OC(=O)c1c(-c2ccc[nH]c2=O)c2c3occc3c(F)cc2n1Cc1cc2[nH]cnc2cc1Cl.O=C(O)C(F)(F)F (stereo not given)	AUC (Rattus norvegicus [5]): 0.8 µM·h
–	–	–	5.5	O=C(O)C(F)(F)F.O=C(OCCN1CCOCC1)c1c(-c2ccc[nH]c2=O)c2c3occc3c(F)cc2n1Cc1cc2[nH]cnc2cc1Cl	AUC (Rattus norvegicus [5]): 0.2 µM·h
8.22	–	–	–	CN(C)CCOC(=O)c1c(-c2ccc[nH]c2=O)c2c3occc3c(F)cc2n1Cc1cc2cn[nH]c2cc1F.O=C(O)C(F)(F)F	AUC (Rattus norvegicus [7]): 222 µM·h; AUC (Cynomolgus monkey [8]): 33 µM·h
8.22	–	–	–	CN(C)CCOC(=O)c1c(-c2ccc[nH]c2=O)c2c3occc3c(F)cc2n1Cc1cc2[nH]cnc2cc1F.O=C(O)C(F)(F)F	AUC (Cynomolgus monkey [11]): 14.6 µM·h; AUC (Rattus norvegicus [12]): 159 µM·h
7.89	–	–	32.5	CN(C)CCOC(=O)c1c(-c2ccc[nH]c2=O)c2c3occc3c(F)cc2n1Cc1cc2[nH]cnc2cc1Cl.O=C(O)C(F)(F)F	AUC (Rattus norvegicus [5]): 0.5 µM·h; AUC (Cynomolgus monkey [13]): 14 µM·h; AUC (Rattus norvegicus [14]): 208 µM·h
